Experimental data from ChEMBL document CHEMBL1128250, “Structure-activity studies of 2,3,4,4a,5,9b-hexahydroindeno[1,2-c]pyridines as antispermatogenic agents for male contraception” (1995).
Several values for one entry are separate records, joined by “and”; a condition that tells them apart may be missing. Equal values may be shown once.

Key:
Mus musculus [1] = assay: Tested for its effect on testes weight 3 days after single oral dose (90 mg/kg); assay type: functional, Testis
Procedure, shortened: (§1)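 CD-1 outbred Swiss albino male mice, 5 per dose, single gavage on day 0 at 10 mL/kg. Vehicle was 0.15 M acetate buffer pH 5, ethanol/Tween-20/water (3:7:90), or 1% Tween-20 in water. CO2 euthanasia 72 h later. Testes weighed and histologically scored (spermatogenic index 0–6). Values are % reduction versus the assay's vehicle control. Positive control was 30 mg/kg of the parent compound. Significance by Dunnett's one-tailed t-test, p < 0.05.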

Mus musculus [2] = assay: Tested for its effect on spermatogenic index 3 days after single oral dose (90 mg/kg),; assay type: functional; procedure, shortened: as §1
Mus musculus [3] = assay: Tested for its effect on spermatogenic index 3 days after single oral dose (10 mg/kg); assay type: functional
Procedure, shortened: (§2)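 Male CD-1 (ICR) mice, 7 weeks old on arrival, 5 per dose, single gavage of 10 mL/kg on day 0. Vehicle was 0.15 M acetate buffer pH 5, ethanol/Tween-20/water 3:7:90, or 1% Tween-20. Mice were killed with CO2 at 72 h and testes weighed and scored for spermatogenic index (0–6 scale). Results are % reduction versus the vehicle control. Dunnett's one-tailed t-test.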

Mus musculus [4] = assay: Tested for its effect on testes weight 3 days after single oral dose (3 mg/kg); assay type: functional, Testis; procedure, shortened: as §2
Mus musculus [5] = assay: Tested for its effect on spermatogenic index 3 days after single oral dose (30 mg/kg); assay type: functional; procedure, shortened: as §1
Mus musculus [6] = assay: Tested for its effect on testes weight 3 days after single oral dose (30 mg/kg); assay type: functional, Testis; procedure, shortened: as §1
Mus musculus [7] = assay: Tested for its effect on testes weight 3 days after single oral dose (10 mg/kg); assay type: functional, Testis; procedure, shortened: as §1
Mus musculus [8] = assay: Tested for its effect on spermatogenic index 3 days after single oral dose (3 mg/kg),; assay type: functional; procedure, shortened: as §2
Mus musculus [9] = assay: Tested for its effect on mouse testes weight 3 days after single oral dose (90 mg/kg); assay type: functional, Testis; procedure, shortened: as §1
Mus musculus [10] = assay: Tested for its effect on spermatogenic index 3 days after single oral dose (90 mg/kg) in mice; assay type: functional; procedure, shortened: as §1
Mus musculus [11] = assay: tested for its effect on testes weight 3 days after single oral dose (30 mg/kg); assay type: functional, Testis
Procedure, shortened: (§3)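 Male CD-1 (ICR)BR outbred Swiss albino mice, 5/dose, given one oral gavage dose (10 mL/kg) on day 0 in 0.15 M acetate buffer pH 5, ethanol/Tween-20/water (3:7:90), or 1% Tween-20 in water; vehicle and positive-control groups in each assay. Killed by CO2 72 h later; testes weighed. Expressed as % reduction versus vehicle control; Dunnett's one-tailed t-test.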

Mus musculus [12] = assay: tested for its effect on spermatogenic index 3 days after single oral dose (10 mg/kg); assay type: functional
Procedure, shortened: (§4)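 Male CD-1 (ICR)BR outbred Swiss albino mice, 5/dose, single oral gavage dose (10 mL/kg) on day 0 in acetate buffer pH 5 or Tween-20-based vehicle; killed 72 h later. Testis cross-sections scored histologically on a 0–6 spermatogenic index (Sertoli only to >100 late spermatids/tubule). Reported as % reduction versus vehicle control; Dunnett's one-tailed t-test.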

Mus musculus [13] = assay: tested for its effect on spermatogenic index 3 days after single oral dose (30 mg/kg); assay type: functional; procedure, shortened: as §4
Mus musculus [14] = assay: tested for its effect on testes weight 3 days after single oral dose (90 mg/kg); assay type: functional, Testis; procedure, shortened: as §3
Mus musculus [15] = assay: Tested for its effect on pregnancy index of male CD-1 mice when dosed with 15 mg/kg (Dunnett's one-tailed t-test, p<0.05); assay type: functional
Procedure, shortened: (§5)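 Male CD-1 mice (8–10/group) gavaged daily for 35 days, vehicle 1% Tween-20 in water, 10 mL/kg. From the day after the last dose, each male was housed with two females for up to 5 days, with vaginal copulatory plugs checked each morning. Pregnancy index is litters born per number of females.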

Mus musculus [16] = assay: Tested for its effect on pregnancy index of male CD-1 mice when dosed with 7.5 mg/kg (Dunnett's one-tailed t-test, p<0.05); assay type: functional; procedure, shortened: as §5
Mus musculus [17] = assay: Tested for its effect on testes weight 3 days after single sub cutaneous dose (3 mg/kg); assay type: functional, Testis
Procedure, shortened: (§6)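 Single subcutaneous injection, 10 mL/kg, to male CD-1 mice (5 per dose) in ethanol/Tween-20/water (3:7:90, v/v/v) on day 0. Mice were killed at 72 h; testes were weighed and histology scored for spermatogenic index (0–6). Results are % reduction from the vehicle control, with a 30 mg/kg positive control group. Dunnett's one-tailed t-test.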

Mus musculus [18] = assay: Tested for its effect on testes weight of male CD-1 mice when dosed with 7.5 mg/kg (Dunnett's one-tailed t-test, p<0.05); assay type: functional, Testis
Procedure, shortened: (§7)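 Male CD-1 mice gavaged daily for 35 days in 1% Tween-20 in water at 10 mL/kg. Half of each group was killed 7 days after the last dose; testes were weighed and sectioned for histology. Spermatogenic index was scored 0–6 from the cell types and late spermatids per tubule. Mean ± SEM; Dunnett's one-tailed t-test versus control.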

Mus musculus [19] = assay: Tested for its effect on testes weight of male CD-1 mice when dosed with 3.75 mg/kg Data are means +/-standard error of the mean (n=4).; assay type: functional, Testis; procedure, shortened: as §7
Mus musculus [20] = assay: Tested for its effect on spermatogenic index 3 days after single oral dose (90 mg/kg); assay type: functional; procedure, shortened: as §1
Mus musculus [21] = assay: Tested for its effect on testes weight 3 days after single sub cutaneous (10 mg/kg); assay type: functional, Testis; procedure, shortened: as §6
Mus musculus [22] = assay: Tested for its effect on spermatogenic index 3 days after single oral dose (3 mg/kg); assay type: functional; procedure, shortened: as §2
Mus musculus [23] = assay: Tested for its effect on testes weight 3 days after single sub cutaneous dose (30 mg/kg); assay type: functional, Testis; procedure, shortened: as §6
Mus musculus [24] = assay: Tested for its effect on pregnancy index of male CD-1 mice when dosed with 3.75 mg/kg Data are means +/-standard error of the mean (n=4).; assay type: functional; procedure, shortened: as §5
Mus musculus [25] = assay: Tested for its effect on testes weight of male CD-1 mice when dosed with 15 mg/kg (Dunnett's one-tailed t-test, p<0.05); assay type: functional, Testis; procedure, shortened: as §7
Mus musculus [26] = assay: Tested for its effect on spermatogenic index of male CD-1 mice when dosed with 15 mg/kg (Dunnett's one-tailed t-test, p<0.05); assay type: functional; procedure, shortened: as §7
Mus musculus [27] = assay: Tested for its effect on spermatogenic index 3 days after single sub cutaneous dose (10 mg/kg); assay type: functional; procedure, shortened: as §6
Mus musculus [28] = assay: Tested for its effect on spermatogenic index of male CD-1 mice when dosed with 3.75 mg/kg Data are means +/-standard error of the mean (n=4).; assay type: functional; procedure, shortened: as §7
Mus musculus [29] = assay: Tested for its effect on spermatogenic index of male CD-1 mice when dosed with 7.5 mg/kg (Dunnett's one-tailed t-test, p<0.05); assay type: functional; procedure, shortened: as §7
Mus musculus [30] = assay: Tested for its effect on spermatogenic index 3 days after single oral dose (10 mg/kg),; assay type: functional; procedure, shortened: as §1

CCN1CC[C@H]2[C@H](c3ccccc3C)c3cc(C)ccc3[C@H]2C1.Cl
Reduction (Mus musculus [1]): 3%
Reduction (Mus musculus [2]): -9%

CCN1CC[C@H]2[C@H](c3ccc(F)cc3)c3cc(C)ccc3[C@H]2C1.Cl
Reduction (Mus musculus [1]): 5%
Reduction (Mus musculus [2]): -5%

CCc1ccc2c(c1)[C@@H](c1ccc(C(=O)OC)cc1)[C@@H]1CCN(CC)C[C@H]21.Cl
Reduction (Mus musculus [3]): -4%
Reduction (Mus musculus [4]): -18%
Reduction (Mus musculus [5]): 23%
Reduction (Mus musculus [6]): 8%
Reduction (Mus musculus [7]): 0%
Reduction (Mus musculus [8]): 4%

CCN1CC[C@H]2[C@@H](c3ccc(C)cc3)c3cc(C)ccc3[C@H]2C1.Cl
Reduction (Mus musculus [9]): 2%
Reduction (Mus musculus [10]): -9%

CCN1CCC(=C(c2ccc(C)cc2)c2cccc(C)c2)CC1.Cl
Reduction (Mus musculus [1]): -5%
Reduction (Mus musculus [2]): 0%

CCN1CC[C@H]2[C@H](c3ccc(C#N)cc3)c3cc(C)ccc3[C@H]2C1.Cl
Reduction (Mus musculus [1]): 13%
Reduction (Mus musculus [2]): -4%

Cc1ccc([C@@H]2c3cc(C)ccc3[C@H]3CN(C)CC[C@@H]23)cc1.Cl
Reduction (Mus musculus [1]): 8%
Reduction (Mus musculus [2]): -3%
Reduction (Mus musculus [11]): 18%
Reduction (Mus musculus [12]): 26%
Reduction (Mus musculus [13]): 38%
Reduction (Mus musculus [14]): 7%

CCN1CCC(C(O)(c2ccc(C)cc2)c2ccc(C)cc2)CC1.Cl
Reduction (Mus musculus [1]): -21%
Reduction (Mus musculus [2]): 0%

CCN1CC[C@H]2[C@H](c3ccc(C(=O)OC)cc3)c3cc(C)ccc3[C@H]2C1.Cl
Reduction (Mus musculus [3]): 27%
Pregnancy index (Mus musculus [15]): 0
Pregnancy index (Mus musculus [16]): 2
Reduction (Mus musculus [17]): 10%
Reduction (Mus musculus [5]): 57% and 46% and 61%
Testes weight (Mus musculus [18]): 114.7 mg
Testes weight (Mus musculus [19]): 219.08 mg
Reduction (Mus musculus [2]): -5%
Reduction (Mus musculus [20]): 68%
Reduction (Mus musculus [21]): 1%
Reduction (Mus musculus [22]): 5%
Reduction (Mus musculus [6]): 32% and 30%
Reduction (Mus musculus [23]): 19%
Pregnancy index (Mus musculus [24]): 16
Testes weight (Mus musculus [25]): 108.94 mg
Spermatogenic index (Mus musculus [26]): 1.6
Reduction (Mus musculus [7]): 17%
Reduction (Mus musculus [27]): 28%
Spermatogenic index (Mus musculus [28]): 5.5
Spermatogenic index (Mus musculus [29]): 3

CCN1CC[C@H]2[C@H](c3ccc(C=O)cc3)c3cc(C)ccc3[C@H]2C1.Cl
Reduction (Mus musculus [3]): 2%
Reduction (Mus musculus [4]): 7%
Reduction (Mus musculus [5]): 31% and 30%
Reduction (Mus musculus [6]): 7%
Reduction (Mus musculus [23]): -4%
Reduction (Mus musculus [7]): 6%
Reduction (Mus musculus [8]): 0%

CCc1ccc2c(c1)[C@@H](c1ccc(C)cc1)[C@@H]1CCN(CC)C[C@H]21.Cl
Reduction (Mus musculus [3]): 7%
Reduction (Mus musculus [4]): 3%
Reduction (Mus musculus [5]): 33%
Reduction (Mus musculus [6]): 26%
Reduction (Mus musculus [7]): 2%
Reduction (Mus musculus [8]): -2%

CCN1CC[C@H]2[C@H](c3ccc(C)cc3)c3ccccc3[C@H]2C1.Cl
Reduction (Mus musculus [1]): 20%
Reduction (Mus musculus [30]): 0%
Reduction (Mus musculus [5]): 20%
Reduction (Mus musculus [20]): 35%
Reduction (Mus musculus [6]): 3%
Reduction (Mus musculus [7]): 5%

Cc1ccc([C@@H]2c3cc(C)ccc3[C@H]3CN(C(C)C)CC[C@@H]23)cc1.Cl
Reduction (Mus musculus [1]): 23%
Reduction (Mus musculus [30]): 10%
Reduction (Mus musculus [5]): 28%
Reduction (Mus musculus [20]): 45%
Reduction (Mus musculus [6]): 15%
Reduction (Mus musculus [7]): 7%

CCN1CC[C@H]2[C@H](c3ccc(O)cc3)c3cc(C)ccc3[C@H]2C1.Cl
Reduction (Mus musculus [1]): -1%
Reduction (Mus musculus [2]): -5%
